In ChEMBL document CHEMBL1137378, “Antibacterial agent discovery using thymidylate synthase biolibrary screening” (J Med Chem, 2006):
Converted amounts (≈) assume the structure as drawn.

How the values were obtained:
[1] = system: Staphylococcus aureus; experiment: Antibacterial activity against Staphylococcus aureus 341; assay type: functional
In short: (§1)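 Wild-type strain panel (18 Gram-positive and Gram-negative strains). Bacteria grown in Mueller-Hinton broth at 37 °C for 24 h. Exponentially growing cultures diluted in sterile liquid medium to a final inoculum of about 1 × 10⁴ CFU/mL, then exposed to increasing compound concentrations. MIC taken as the lowest concentration with no evident bacterial growth.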

[2] = system: Listeria monocytogenes; experiment: Antibacterial activity against Listeria monocytogenes 4; assay type: functional; in short: as §1
[3] = system: Staphylococcus aureus; experiment: Antibacterial activity against Staphylococcus aureus ATCC 29213; assay type: functional; in short: as §1
[4] = system: Listeria monocytogenes; experiment: Antibacterial activity against Listeria monocytogenes ATCC 4428; assay type: functional; in short: as §1
[5] = system: Escherichia coli; experiment: Antibacterial activity against Escherichia coli 256; assay type: functional; in short: as §1
[6] = system: Staphylococcus aureus; experiment: Antibacterial activity against Staphylococcus aureus K28; assay type: functional; in short: as §1
[7] = system: Listeria monocytogenes; experiment: Antibacterial activity against Listeria monocytogenes 6; assay type: functional; in short: as §1
[8] = system: Staphylococcus saprophyticus; experiment: Antibacterial activity against Staphylococcus saprophyticus ATCC 15305; assay type: functional; in short: as §1
[9] = target: Thymidylate synthase (Escherichia coli, UniProt C3SWJ7); experiment: Inhibition of Escherichia coli thymidylate synthase
Thymidylate synthase (Escherichia coli, UniProt C3SWJ7), sequence (C3SWJ7 whole entry): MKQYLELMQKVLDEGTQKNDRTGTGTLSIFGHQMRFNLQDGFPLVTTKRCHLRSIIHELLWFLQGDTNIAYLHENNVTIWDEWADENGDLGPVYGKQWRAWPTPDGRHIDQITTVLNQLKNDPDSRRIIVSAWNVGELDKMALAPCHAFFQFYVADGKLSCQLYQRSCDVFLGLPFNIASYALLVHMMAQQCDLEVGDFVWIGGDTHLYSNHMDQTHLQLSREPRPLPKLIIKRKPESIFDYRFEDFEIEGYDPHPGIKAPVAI

[10] = system: Listeria monocytogenes; experiment: Antibacterial activity against Listeria monocytogenes 3; assay type: functional; in short: as §1
[11] = system: Vero; experiment: Cytotoxicity against Vero cells measured as percent of cell growth at 25 mg/L relative to control by MTT assay; assay type: functional, Chlorocebus sabaeus
In short: (§2)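 VERO cells grown in MEM with 5% heat-inactivated (56 °C, 30 min) FCS, penicillin, streptomycin and L-glutamine. Cultures were watched for 2 days and live cells counted. Cells were then exposed to increasing compound concentrations; wells with cells only served as control. After 24 h, mitochondrial dehydrogenase activity was read by MTT. Trypan blue exclusion was also run.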

[12] = target: T1, Thymidylate synthase (Cryptococcus neoformans var. neoformans B-3501A, UniProt P0CS13); experiment: Inhibition of Cryptococcus neoformans thymidylate synthase
T1 sequence (P0CS13 whole entry): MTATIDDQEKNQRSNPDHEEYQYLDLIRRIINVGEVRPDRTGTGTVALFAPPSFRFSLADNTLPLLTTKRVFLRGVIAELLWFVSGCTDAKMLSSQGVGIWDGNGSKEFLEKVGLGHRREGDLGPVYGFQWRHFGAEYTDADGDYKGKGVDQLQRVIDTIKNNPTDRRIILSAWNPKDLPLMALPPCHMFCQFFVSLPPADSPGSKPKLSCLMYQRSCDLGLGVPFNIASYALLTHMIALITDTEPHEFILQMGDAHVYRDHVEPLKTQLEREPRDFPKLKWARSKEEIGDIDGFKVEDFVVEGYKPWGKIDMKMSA

[13] = system: Listeria monocytogenes; experiment: Antibacterial activity against Listeria monocytogenes 8; assay type: functional; in short: as §1
[14] = system: Listeria monocytogenes; experiment: Antibacterial activity against Listeria monocytogenes 7; assay type: functional; in short: as §1
[15] = system: Streptococcus; experiment: Antibacterial activity against Streptococcus 42; assay type: functional; in short: as §1
[16] = target: T2, Dihydrofolate reductase (Homo sapiens, UniProt P00374); experiment: Inhibition of human dihydrofolate reductase
T2 sequence (P00374 whole entry): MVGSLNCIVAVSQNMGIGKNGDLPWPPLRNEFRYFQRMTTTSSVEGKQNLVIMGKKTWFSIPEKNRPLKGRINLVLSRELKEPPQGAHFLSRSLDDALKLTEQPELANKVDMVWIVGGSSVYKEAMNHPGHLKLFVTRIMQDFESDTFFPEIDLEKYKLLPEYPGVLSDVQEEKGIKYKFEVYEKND
In short: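 Purified human DHFR assayed spectrophotometrically at 25 °C by the fall in A340 on DHF reduction. Ki from steady-state kinetics.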

[17] = system: Vero; experiment: Cytotoxicity against Vero cells measured as percent of cell growth at 1.56 mg/L relative to control by MTT assay; assay type: functional, Chlorocebus sabaeus; in short: as §2
[18] = Specificity Index, Ki for human thymidylate synthase/Ki for Lactobacillus casei thymidylate synthase
[19] = system: Citrobacter; experiment: Antibacterial activity against Citrobacter 224; assay type: functional; in short: as §1
[20] = Specificity Index, Ki for human thymidylate synthase/Ki for Cryptococcus neoformans thymidylate synthase
In short: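 Specificity index is Ki of hTS divided by Ki of the pathogen TS (LcTS, EcTS or CnTS). Each enzyme was purified to >95% and assayed spectrophotometrically at 340 nm, 20 °C. Buffer was TES 50 mM pH 7.4 with MgCl2, formaldehyde, EDTA and 2-mercaptoethanol, plus dUMP 100 µM, mTHF 140 µM and enzyme 0.07 µM.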

[21] = system: Vero; experiment: Cytotoxicity against Vero cells measured as percent of cell growth at 12.05 mg/L relative to control by MTT assay; assay type: functional, Chlorocebus sabaeus; in short: as §2
[22] = system: Enterococcus faecalis; experiment: Antibacterial activity against Enterococcus faecalis ATCCC29212; assay type: functional; in short: as §1
[23] = Specificity Index, Ki for human thymidylate synthase/Ki for Escherichia coli thymidylate synthase
[24] = system: Vero; experiment: Cytotoxicity against Vero cells measured as percent of cell growth at 6.25 mg/L relative to control by MTT assay; assay type: functional, Chlorocebus sabaeus; in short: as §2
[25] = organism: Homo sapiens; experiment: Selectivity Index, Ki for human dihydrofolate reductase/Ki for human thymidylate synthase
[26] = system: Staphylococcus aureus; experiment: Antibacterial activity against Staphylococcus aureus 343; assay type: functional; in short: as §1
[27] = system: Listeria monocytogenes; experiment: Antibacterial activity against Listeria monocytogenes 5; assay type: functional; in short: as §1
[28] = system: Escherichia coli; experiment: Antibacterial activity against Escherichia coli 292; assay type: functional; in short: as §1
[29] = system: Vero; experiment: Cytotoxicity against Vero cells measured as percent of cell growth at 3.12 mg/L relative to control by MTT assay; assay type: functional, Chlorocebus sabaeus; in short: as §2
[30] = system: Vero; experiment: Cytotoxicity against Vero cells measured as percent of cell growth at 50 mg/L relative to control by MTT assay; assay type: functional, Chlorocebus sabaeus; in short: as §2
[31] = system: Staphylococcus haemolyticus; experiment: Antibacterial activity against Staphylococcus haemolyticus ATCC 2997; assay type: functional; in short: as §1
[32] = target: T3, Thymidylate synthase (Lactobacillus casei, UniProt P00469); experiment: Inhibition of Lactobacillus casei thymidylate synthase; parameters: species or system Lacticaseibacillus casei
T3 sequence (P00469 whole entry): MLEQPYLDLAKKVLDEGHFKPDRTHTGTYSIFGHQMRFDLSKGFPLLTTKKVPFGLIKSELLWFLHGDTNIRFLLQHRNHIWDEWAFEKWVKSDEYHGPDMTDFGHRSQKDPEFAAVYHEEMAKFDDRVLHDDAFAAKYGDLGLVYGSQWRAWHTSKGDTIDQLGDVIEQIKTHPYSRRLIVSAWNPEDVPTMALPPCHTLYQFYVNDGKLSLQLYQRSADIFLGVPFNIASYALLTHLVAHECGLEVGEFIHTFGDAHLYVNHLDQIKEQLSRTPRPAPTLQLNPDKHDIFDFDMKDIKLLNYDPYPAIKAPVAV

[33] = target: Thymidylate synthase (Homo sapiens, UniProt P04818); experiment: Inhibition of human thymidylate synthase
Thymidylate synthase (Homo sapiens, UniProt P04818), sequence (P04818 whole entry): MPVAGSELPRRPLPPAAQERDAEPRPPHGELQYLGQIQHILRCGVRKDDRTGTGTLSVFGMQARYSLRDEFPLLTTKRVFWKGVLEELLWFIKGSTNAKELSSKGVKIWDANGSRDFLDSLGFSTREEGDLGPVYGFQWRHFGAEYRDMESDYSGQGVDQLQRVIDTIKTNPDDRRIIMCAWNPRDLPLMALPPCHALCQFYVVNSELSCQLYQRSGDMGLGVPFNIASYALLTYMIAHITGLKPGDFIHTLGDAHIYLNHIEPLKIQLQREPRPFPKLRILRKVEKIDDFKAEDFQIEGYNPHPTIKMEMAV

Row | SMILES | MIC [1] [µg/mL] | MIC [2] [µg/mL] | MIC [3] [µg/mL] | MIC [4] [µg/mL] | MIC [5] [µg/mL] | MIC [6] [µg/mL] | MIC [7] [µg/mL] | MIC [8] [µg/mL] | Ki [9] [µM] | MIC [10] [µg/mL] | Activity [11] [%] | Ki [12] [µM] | MIC [13] [µg/mL] | MIC [14] [µg/mL] | MIC [15] [µg/mL] | Ki [16] [µM] | Activity [17] [%] | Ratio Ki [18] | MIC [19] [µg/mL] | Ratio Ki [20] | also measured
1 | O=C1OC(c2ccc(O)c(Br)c2)(c2ccc(O)c(Br)c2)c2ccc(Cl)c3cccc1c23 | 2.5 (≈ 4.46 µM) | 2.5 (≈ 4.46 µM) | 2.5 (≈ 4.46 µM) | 1 (≈ 1.78 µM) | > 25 | 2.5 (≈ 4.46 µM) | 2.5 (≈ 4.46 µM) | 1 (≈ 1.78 µM) | 4.1 | 5 (≈ 8.92 µM) | 85 | 4.1 | 5 (≈ 8.92 µM) | 2.5 (≈ 4.46 µM) | 1 (≈ 1.78 µM) | 13 | 96 | > 306 | > 25 | > 60 | Activity [21]: 97%; MIC [22]: 5 µg/mL (≈ 8.92 µM); Ratio Ki [23]: > 60; Activity [24]: 97%; Selectivity index [25]: < 0.05; MIC [26]: 1 µg/mL (≈ 1.78 µM); MIC [27]: 5 µg/mL (≈ 8.92 µM); MIC [28]: > 25 µg/mL; Activity [29]: 95%; Activity [30]: 61%; MIC [31]: 5 µg/mL (≈ 8.92 µM)
2 | O=C1OC(c2ccc(O)c(Br)c2)(c2ccc(O)c(Br)c2)c2cccc3cccc1c23 | 5 (≈ 9.5 µM) | 5 (≈ 9.5 µM) | 5 (≈ 9.5 µM) | 5 (≈ 9.5 µM) | > 50 | 5 (≈ 9.5 µM) | 5 (≈ 9.5 µM) | 5 (≈ 9.5 µM) | 0.9 | 2.5 (≈ 4.75 µM) | 84 | 13 | 5 (≈ 9.5 µM) | 1 (≈ 1.9 µM) | 5 (≈ 9.5 µM) | 15 | 100 | 1 | > 50 | 0.4 | Ki [32]: 6.8 µM; Ki [33]: 4.7 µM; Activity [21]: 100%; MIC [22]: 10 µg/mL (≈ 19 µM); Ratio Ki [23]: 5; Activity [24]: 100%; Selectivity index [25]: 3; MIC [26]: 5 µg/mL (≈ 9.5 µM); MIC [27]: 5 µg/mL (≈ 9.5 µM); MIC [28]: > 50 µg/mL; Activity [29]: 100%; Activity [30]: 41%; MIC [31]: 5 µg/mL (≈ 9.5 µM)
